Reference: ChEMBL document CHEMBL3045564, “Synthesis of photosynthesis-inhibiting nostoclide analogues” (J Agric Food Chem, 2008)
Active and inactive are the calls of the source. The rule behind the calls is not given here.

Assays:
Spinacia oleracea [1] = assay: Inhibition of photosynthesis in isolated Spinacia oleracea (spinach) chloroplasts assessed as reduction in light-driven ferricyanide reduction at 10 uM; format: functional
In short: (§1)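 Thylakoid membranes from market spinach leaves, homogenized in ice-cold Tricine-NaOH pH 8.0 with NaCl, MgCl2 and 0.4 M sucrose. Osmotically swollen, kept on ice in the dark. Portions with 20 μg chlorophyll incubated at 24 °C with 1 mM K3Fe(CN)6. Run under saturating light (800 μmol m⁻² s⁻¹), A420 read every 30 s for 10 min. Triplicate; percent inhibition versus untreated controls.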

Spinacia oleracea [2] = assay: Inhibition of photosynthesis in isolated Spinacia oleracea (spinach) chloroplasts assessed as reduction in light-driven ferricyanide reduction at 5 uM; format: functional; in short: as §1

Row | Structure (SMILES) | inhibition (Spinacia oleracea [1]) | inhibition (Spinacia oleracea [2])
1 | N#Cc1cccc(/C=C2/C=C(Cc3ccccc3)C(=O)O2)c1 | inactive | inactive
2 | O=C1O/C(=C\c2ccc(O)cc2)C=C1Cc1ccccc1 | 6.5% | inactive
3 | O=C1O/C(=C\c2cccc(C(F)(F)F)c2)C=C1Cc1ccccc1 | 49.9% | 27.3%
4 | O=C1O/C(=C\c2ccccc2Br)C=C1Cc1ccccc1 | 21.8% | inactive
5 | O=C1O/C(=C\c2ccc(C(F)(F)F)cc2)C=C1Cc1ccccc1 | 55.5% | 34%
6 | N#Cc1ccc(/C=C2/C=C(Cc3ccccc3)C(=O)O2)cc1 | inactive | inactive
7 | O=C1O/C(=C\c2ccc(Cl)cc2)C=C1Cc1ccccc1 | 5.8% | inactive
8 | O=C1O/C(=C\c2cccc(F)c2)C=C1Cc1ccccc1 | 28.8% | 9.5%
9 | CN(C)C(=O)Nc1ccc(Cl)c(Cl)c1 | 95.1% | 93.2%
10 | O=C1O/C(=C\c2ccc(-c3ccccc3)cc2)C=C1Cc1ccccc1 | inactive | inactive
11 | O=C1O/C(=C\c2c(F)c(F)c(F)c(F)c2F)C=C1Cc1ccccc1 | 6.6% | inactive
12 | O=C1O/C(=C\c2ccccc2F)C=C1Cc1ccccc1 | 49.5% | 24.5%
13 | O=C1O/C(=C\c2ccccc2C(F)(F)F)C=C1Cc1ccccc1 | 44.9% | 23.3%
14 | O=C1O/C(=C\c2ccccc2Cl)C=C1Cc1ccccc1 | 30.8% | 19.4%
15 | O=C1O/C(=C\c2cccc(Cl)c2)C=C1Cc1ccccc1 | 20.3% | 5.8%
16 | COc1ccc(/C=C2/C=C(Cc3ccccc3)C(=O)O2)cc1O | inactive | inactive
17 | O=C1O/C(=C\c2ccc([N+](=O)[O-])cc2)C=C1Cc1ccccc1 | 57.8% | 49.8%

Row | Structure (SMILES) | inhibition (Spinacia oleracea [1]) | inhibition (Spinacia oleracea [2])
18 | Cc1ccccc1/C=C1/C=C(Cc2ccccc2)C(=O)O1 | 26% | 16.7%
19 | O=C1O/C(=C\c2ccccc2)C=C1Cc1ccccc1 | 29.2% | 12.7%
20 | O=C1O/C(=C\c2ccc(Br)cc2)C=C1Cc1ccccc1 | inactive | inactive
21 | CN(C)c1ccc(/C=C2/C=C(Cc3ccccc3)C(=O)O2)c(Cl)c1 | 25.4% | 13.8%
22 | Cc1ccc(/C=C2/C=C(Cc3ccccc3)C(=O)O2)cc1 | 8% | inactive
23 | CN(C)c1cccc(/C=C2/C=C(Cc3ccccc3)C(=O)O2)c1 | 38.6% | 10.9%
24 | O=C1O/C(=C\c2cccc(O)c2)C=C1Cc1ccccc1 | 6.9% | inactive
25 | O=C1O/C(=C\c2ccc(F)cc2)C=C1Cc1ccccc1 | 25.6% | 9.2%
26 | O=C1O/C(=C\c2cccc(Br)c2)C=C1Cc1ccccc1 | 22.6% | 13.8%
27 | O=C1O/C(=C\c2cccc([N+](=O)[O-])c2)C=C1Cc1ccccc1 | 39.5% | 30%
28 | CCc1ccc(/C=C2/C=C(Cc3ccccc3)C(=O)O2)cc1 | 50.7% | 40.6%
29 | COc1cc(OC)c(/C=C2\C=C(Cc3ccccc3)C(=O)O2)c(OC)c1 | 43.6% | 25.2%
30 | COc1ccc(OC)c(/C=C2/C=C(Cc3ccccc3)C(=O)O2)c1 | 43.5% | 30.3%
31 | O=C1O/C(=C\c2ccccc2O)C=C1Cc1ccccc1 | inactive | inactive
32 | Cc1cccc(/C=C2/C=C(Cc3ccccc3)C(=O)O2)c1 | 16.7% | 8%
33 | COc1ccc(/C=C2/C=C(Cc3ccccc3)C(=O)O2)cc1 | 15% | 8.5%
34 | CN(C)c1ccc(/C=C2/C=C(Cc3ccccc3)C(=O)O2)cc1 | 7.1% | 5.7%
